*1 amine or outer side, *2 acyl side, *3 side chain or, on linkers, in order; H or OH if unused. Where a SMILES comes first, the peptide text is derived from it. [ ]: non-standard residue; d: D form. The star is where a group is joined. Phe(4-NH(5-NH2triazol-3-yl)) = Nc1nc(Nc2ccc(C[C@H](N)C(=O)O)cc2)n[nH]1; X1 = Nc1nc(Nc2ccc(C[C@@H](N[*:1])C(=O)[*:2])cc2)n[nH]1; dPhe(4-NHCONH2) = NC(=O)Nc1ccc(C[C@@H](N)C(=O)O)cc1; Dihydroorotyl(S) = O=C1C[C@@H](C(=O)*)NC(=O)N1; dPhe(4-Cl) = N[C@H](Cc1ccc(Cl)cc1)C(=O)O; Phe(4-NH2) = Nc1ccc(C[C@H](N)C(=O)O)cc1; d2Nal = N[C@H](Cc1ccc2ccccc2c1)C(=O)O; Lys(iPr) = CC(C)NCCCC[C@H](N)C(=O)O; d3Pal = N[C@H](Cc1cccnc1)C(=O)O

In one test the target is T1, Gonadotropin-releasing hormone receptor (Homo sapiens, UniProt P30968).
T1 sequence (P30968 whole entry): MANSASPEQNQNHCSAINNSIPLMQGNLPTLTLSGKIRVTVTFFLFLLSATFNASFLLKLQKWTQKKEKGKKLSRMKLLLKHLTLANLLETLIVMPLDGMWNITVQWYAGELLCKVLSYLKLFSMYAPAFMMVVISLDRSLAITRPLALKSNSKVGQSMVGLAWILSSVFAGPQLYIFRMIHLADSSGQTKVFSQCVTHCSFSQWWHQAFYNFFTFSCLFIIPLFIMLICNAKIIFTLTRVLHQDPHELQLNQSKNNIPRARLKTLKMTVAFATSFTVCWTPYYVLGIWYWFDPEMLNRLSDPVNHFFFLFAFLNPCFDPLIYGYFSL
Kind of test: Antagonism of GnRH response in HEK293 cells expressing human GnRH receptor.
Conditions: not given
Format: functional, cell-based. The method, boiled down:
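HEK293 cells stably carrying cloned human GnRH receptor and luciferase reporter under LH α-subunit promoter; cultured in phenol red-free DMEM, 10% FBS, G418 0.4 mg/mL; plated 5×10^4 cells/well, overnight 37 °C. Compound (11 half-log concentrations, duplicate, 1% DMSO) preincubated 10 min, then GnRH 1 nM final, ≥5 h; luminescence read; % of control cps (blank-subtracted) gives IC50.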
Turning to `CC(=O)N[C@H](Cc1ccc2ccccc2c1)C(=O)N[C@H](Cc1ccc(Cl)cc1)C(=O)N[C@H](Cc1cccnc1)C(=O)N[C@@H](CO)C(=O)N[C@@H](Cc1ccc(NC(=O)[C@@H]2CC(=O)NC(=O)N2)cc1)C(=O)N[C@H](Cc1ccc(NC(N)=O)cc1)C(=O)N(C)[C@@H](CC(C)C)C(=O)N[C@@H](CCCCNC(C)C)C(=O)N1CCC[C@H]1C(=O)N[C@H](C)C(N)=O`, the midpoint of inhibition, the IC50, lay at 1.47 nM. This counts as single-digit nanomolar. On the same count and under the same terms, as for `CC(=O)N[C@H](Cc1ccc2ccccc2c1)C(=O)N[C@H](Cc1ccc(Cl)cc1)C(=O)N[C@H](Cc1cccnc1)C(=O)N[C@@H](CO)C(=O)N[C@@H](Cc1ccc(NC(=O)[C@@H]2CC(=O)NC(=O)N2)cc1)C(=O)N[C@H](Cc1ccc(NC(N)=O)cc1)C(=O)N[C@@H](CC(C)C)C(=O)N(C)[C@@H](CCCCNC(C)C)C(=O)N1CCC[C@H]1C(=O)N[C@H](C)C(N)=O`, the figure is 52.2 nM; as for `CC(=O)N[C@H](Cc1ccc2ccccc2c1)C(=O)N[C@H](Cc1ccc(Cl)cc1)C(=O)N[C@H](Cc1cccnc1)C(=O)N[C@@H](CO)C(=O)N[C@@H](Cc1ccc(NC(=O)[C@@H]2CC(=O)NC(=O)N2)cc1)C(=O)N[C@H](Cc1ccc(NC(N)=O)cc1)C(=O)N[C@@H](CC(C)C)C(=O)N[C@@H](CCCCNC1CCCCC1)C(=O)N1CCC[C@H]1C(=O)N[C@H](C)C(N)=O`, 1.5 nM. The same measure, in the same setting: with `CC(=O)N[C@H](Cc1ccc2ccccc2c1)C(=O)N[C@H](Cc1ccc(Cl)cc1)C(=O)N[C@H](Cc1cccnc1)C(=O)N[C@@H](CO)C(=O)N[C@@H](Cc1ccc(NC(=O)[C@@H]2CC(=O)NC(=O)N2)cc1)C(=O)N[C@H](Cc1ccc(NC(N)=O)cc1)C(=O)N[C@@H](CC(C)C)C(=O)N[C@@H](CCCNC(=O)CNC(C)C)C(=O)N1CCC[C@H]1C(=O)N[C@H](C)C(N)=O` the figure was 1.38 nM; with `CC(=O)N[C@H](Cc1ccc2ccccc2c1)C(=O)N[C@H](Cc1ccc(Cl)cc1)C(=O)N[C@H](Cc1cccnc1)C(=O)N[C@@H](CO)C(=O)N[C@@H](Cc1ccc(NC(=O)[C@@H]2CC(=O)NC(=O)N2)cc1)C(=O)N(C)[C@H](Cc1ccc(NC(N)=O)cc1)C(=O)N[C@@H](CC(C)C)C(=O)N[C@@H](CCCCNC(C)C)C(=O)N1CCC[C@H]1C(=O)N[C@H](C)C(N)=O`, 1.85 nM. The same measure, in the same setting: with `CC(=O)N[C@H](Cc1ccc2ccccc2c1)C(=O)N[C@H](Cc1ccc(Cl)cc1)C(=O)N[C@H](Cc1cccnc1)C(=O)N[C@@H](CO)C(=O)N[C@@H](Cc1ccc(NC(=O)[C@@H]2CC(=O)NC(=O)N2)cc1)C(=O)N[C@H](Cc1ccc(NC(N)=O)cc1)C(=O)N[C@@H](CC(C)C)C(=O)N[C@@H](CNC(=O)CCNC(C)C)C(=O)N1CCC[C@H]1C(=O)N[C@H](C)C(N)=O` the figure was 1.98 nM. Regarding `CC(=O)N[C@H](Cc1ccc2ccccc2c1)C(=O)N[C@H](Cc1ccc(Cl)cc1)C(=O)N[C@H](Cc1cccnc1)C(=O)N[C@@H](CO)C(=O)N[C@@H](Cc1ccc(NC(=O)[C@@H]2CC(=O)NC(=O)N2)cc1)C(=O)N[C@H](Cc1ccc(NC(N)=O)cc1)C(=O)N[C@@H](CC(C)C)C(=O)N[C@@H](CCCCNC(C)C)C(=O)N1CCC[C@H]1C(=O)N[C@H](C)C(N)=O` [DEGARELIX] (Ac-[d2Nal][dPhe(4-Cl)][d3Pal]S[Phe(4-NH2)](Dihydroorotyl(S))[dPhe(4-NHCONH2)]L[Lys(iPr)]P[dA]-NH2), the IC50 – broadly, the concentration that gives 50% inhibition – was 1.64 nM.

Compound `CC(=O)N[C@H](Cc1ccc2ccccc2c1)C(=O)N[C@H](Cc1ccc(Cl)cc1)C(=O)N[C@H](Cc1cccnc1)C(=O)N[C@@H](CO)C(=O)N[C@@H](Cc1ccc(Nc2n[nH]c(N)n2)cc1)C(=O)N[C@H](Cc1ccc(Nc2n[nH]c(N)n2)cc1)C(=O)N[C@@H](CC(C)C)C(=O)N[C@@H](CCCCNC(C)C)C(=O)N1CCC[C@H]1C(=O)N[C@H](C)C(N)=O` [PRAZARELIX ACETATE] (Ac-[d2Nal][dPhe(4-Cl)][d3Pal]S[Phe(4-NH(5-NH2triazol-3-yl))][X1]L[Lys(iPr)]P[dA]-NH2) displayed an IC50 of 1.4 nM.

The test is the same for the next values; noted with them: hek293.
The compound `CC(=O)N[C@H](Cc1ccc2ccccc2c1)C(=O)N[C@H](Cc1ccc(Cl)cc1)C(=O)N[C@H](Cc1cccnc1)C(=O)N[C@@H](CO)C(=O)N[C@@H](Cc1ccc(NC(=O)[C@@H]2CC(=O)NC(=O)N2)cc1)C(=O)N[C@H](Cc1ccc(NC(N)=O)cc1)C(=O)N[C@@H](CC(C)C)C(=O)N[C@@H](CN[C@H](C(=O)O)C1CCCCC1)C(=O)N1CCC[C@H]1C(=O)N[C@H](C)C(N)=O` returned a half-inhibitory concentration (IC50) of 2.01 nM. Still for that read-out and setting: with `CC(=O)N[C@H](Cc1ccc2ccccc2c1)C(=O)N[C@H](Cc1ccc(Cl)cc1)C(=O)N[C@H](CN(Cc1ccccn1)Cc1ccccn1)C(=O)N[C@@H](CO)C(=O)N[C@@H](Cc1ccc(NC(=O)[C@@H]2CC(=O)NC(=O)N2)cc1)C(=O)N[C@H](Cc1ccc(NC(N)=O)cc1)C(=O)N[C@@H](CC(C)C)C(=O)N[C@@H](CCCCNC(C)C)C(=O)N1CCC[C@H]1C(=O)N[C@H](C)C(N)=O` the figure was 5.31 nM; with `CC(=O)N[C@H](Cc1ccc2ccccc2c1)C(=O)N[C@H](Cc1ccc(Cl)cc1)C(=O)N[C@@H](Cc1cccnc1)C(=O)N[C@@H](CO)C(=O)N[C@@H](Cc1ccc(NC(=O)[C@@H]2CC(=O)NC(=O)N2)cc1)C(=O)N[C@@H](Cc1ccc(NC(N)=O)cc1)C(=O)N[C@@H](CC(C)C)C(=O)N[C@@H](CCNC(C(=O)O)C1CCCCC1)C(=O)N1CCC[C@H]1C(=O)N[C@H](C)C(N)=O` (stereo partly drawn), 1.77 nM; with `CC(=O)N[C@H](Cc1ccc2ccccc2c1)C(=O)N[C@H](Cc1ccc(Cl)cc1)C(=O)N[C@H](CCNCc1ccccn1)C(=O)N[C@@H](CO)C(=O)N[C@@H](Cc1ccc(NC(=O)[C@@H]2CC(=O)NC(=O)N2)cc1)C(=O)N[C@H](Cc1ccc(NC(N)=O)cc1)C(=O)N[C@@H](CC(C)C)C(=O)N[C@@H](CCCCNC(C)C)C(=O)N1CCC[C@H]1C(=O)N[C@H](C)C(N)=O`, 3.79 nM. On the same count and under the same terms, with `CC(=O)N[C@H](Cc1ccc2ccccc2c1)C(=O)N[C@H](Cc1ccc(Cl)cc1)C(=O)N[C@@H](Cc1cccnc1)C(=O)N[C@@H](CO)C(=O)N[C@@H](Cc1ccc(NC(=O)[C@@H]2CC(=O)NC(=O)N2)cc1)C(=O)N[C@@H](Cc1ccc(NC(N)=O)cc1)C(=O)N[C@@H](CC(C)C)C(=O)N[C@@H](CCCNC(=O)[C@H]1CC(=O)NC(=O)N1)C(=O)N1CCC[C@H]1C(=O)N[C@H](C)C(N)=O` the figure was 1.77 nM.

For the origin of these results see ChEMBL document CHEMBL1140331, “Iterative approach to the discovery of novel degarelix analogues: substitutions at positions 3, 7, and 8. Part II” (J Med Chem, 2005).
